# What was measured:
# [1] = molecular target: Chitinase (Hypocrea rufa, UniProt D2K848); assay: Inhibition of Trichoderma viride chitinase incubated for 10 mins to 3 hrs using 4-nitrophenyl N-acetyl-beta-D-glucosaminide substrate by spectrophotometry
# How it was run: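 Commercial Trichoderma viride chitinase preincubated with varying inhibitor concentrations directly in the reading plate, room temperature, 3 h. Substrate 4-nitrophenyl N-acetyl-β-D-glucosaminide then added. […] IC50 and Ki calculated from these readings.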
# [2] = tested on: Candida albicans; assay: Antifungal activity against Candida albicans incubated for 24 hrs by visual and spectrophotometry method; type: functional
# [3] = tested on: Meyerozyma guilliermondii; assay: Antifungal activity against Candida guillermondii incubated for 24 hrs by visual and spectrophotometry method; type: functional
# [4] = tested on: Pichia kudriavzevii; assay: Antifungal activity against Candida krusei incubated for 24 hrs by visual and spectrophotometry method; type: functional
# [5] = tested on: Candida parapsilosis; assay: Antifungal activity against Candida parapsilosis incubated for 24 hrs by visual and spectrophotometry method; type: functional; conditions: Lodderomyces parapsilosis
# [6] = tested on: Candida tropicalis; assay: Antifungal activity against Candida tropicalis incubated for 24 hrs by visual and spectrophotometry method; type: functional
# [7] = tested on: Kluyveromyces marxianus; assay: Antifungal activity against Candida kefyr incubated for 24 hrs by visual and spectrophotometry method; type: functional
# [8] = tested on: Nakaseomyces glabratus; assay: Antifungal activity against Candida glabrata incubated for 24 hrs by visual and spectrophotometry method; type: functional
# Chitinase, sequence (D2K848 whole entry): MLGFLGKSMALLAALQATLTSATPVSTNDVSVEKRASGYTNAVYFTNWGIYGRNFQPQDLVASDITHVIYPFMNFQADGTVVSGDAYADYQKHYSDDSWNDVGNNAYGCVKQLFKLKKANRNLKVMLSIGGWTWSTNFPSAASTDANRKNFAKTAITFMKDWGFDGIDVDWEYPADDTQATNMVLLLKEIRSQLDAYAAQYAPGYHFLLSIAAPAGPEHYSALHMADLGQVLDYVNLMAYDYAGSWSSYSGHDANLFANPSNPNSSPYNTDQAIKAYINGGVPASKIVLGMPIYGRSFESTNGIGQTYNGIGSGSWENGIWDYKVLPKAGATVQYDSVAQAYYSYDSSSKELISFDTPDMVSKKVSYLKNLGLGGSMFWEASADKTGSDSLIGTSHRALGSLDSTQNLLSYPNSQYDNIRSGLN
Compound,IC50 [1],Ki [1],MIC90 [2],MIC90 [3],MIC90 [4],MIC90 [5],MIC90 [6],MIC90 [7],MIC90 [8]
C#CCNC(=N)NCCCCCCN1CCCCCCCCNC(=N)NC1=O,97 µM,31.3 µM,,,,,,,
C=C(C)CNC(=N)NCCCCCCN1CCCCCCCCNC(=N)NC1=O,108 µM,34.8 µM,,,,,,,
C/C=C/CNC(=N)NCCCCCCCCN1CCCCCCCCNC(=N)NC1=O,157 µM,50.8 µM,,,,,,,
N=C(NCCCCCCCCN1CCCCCCCCNC(=N)NC1=O)NCC1CC1,130 µM,42 µM,,,,,,,
C/C=C/CNC(=N)NCCCCCCN1CCCCCCCCNC(=N)NC1=O,111 µM,35.8 µM,,,,,,,
CCNC(=N)NCCCCCCN1CCCCCCCCNC(=N)NC1=O,140 µM,45.3 µM,,,,,,,
C/C=C/CNC(=N)NCCCCCCCCN1CCCCCCOc2ccccc2CNC(=N)NC1=O,35.5 µM,14.1 µM,4 µg/mL,2 µg/mL,4 µg/mL,2 µg/mL,1 µg/mL,2 µg/mL,16 µg/mL
C/C=C/CNC(=N)NCCCCCCCCN1CCCCCOc2ccccc2CNC(=N)NC1=O,55 µM,17.8 µM,,,,,,,
CNC(=O)NC(=N)NCCCCCCCCN1CCCCCCOc2ccccc2CNC(=N)NC1=O,0.68 µM,0.22 µM,25 µg/mL,25 µg/mL,12 µg/mL,25 µg/mL,12 µg/mL,6 µg/mL,25 µg/mL

# Source: ChEMBL document CHEMBL4033747, “Design and synthesis of a novel inhibitor of T. Viride chitinase through an in silico target fishing protocol” (Bioorg Med Chem Lett, 2017)
